Assay results from ChEMBL document CHEMBL3745707 (Bioorg Med Chem, 2016).
Active and inactive are the calls of the source. The calls are words filed in the database; no cut-off is given here.

Columns and labels:
[1] = biological target: T1, Serine/threonine-protein kinase PLK2 (Homo sapiens, UniProt Q9NYY3); experiment: Inhibition of human PLK2 using casein as substrate
Target sequence in this assay (Q9NYY3 whole entry): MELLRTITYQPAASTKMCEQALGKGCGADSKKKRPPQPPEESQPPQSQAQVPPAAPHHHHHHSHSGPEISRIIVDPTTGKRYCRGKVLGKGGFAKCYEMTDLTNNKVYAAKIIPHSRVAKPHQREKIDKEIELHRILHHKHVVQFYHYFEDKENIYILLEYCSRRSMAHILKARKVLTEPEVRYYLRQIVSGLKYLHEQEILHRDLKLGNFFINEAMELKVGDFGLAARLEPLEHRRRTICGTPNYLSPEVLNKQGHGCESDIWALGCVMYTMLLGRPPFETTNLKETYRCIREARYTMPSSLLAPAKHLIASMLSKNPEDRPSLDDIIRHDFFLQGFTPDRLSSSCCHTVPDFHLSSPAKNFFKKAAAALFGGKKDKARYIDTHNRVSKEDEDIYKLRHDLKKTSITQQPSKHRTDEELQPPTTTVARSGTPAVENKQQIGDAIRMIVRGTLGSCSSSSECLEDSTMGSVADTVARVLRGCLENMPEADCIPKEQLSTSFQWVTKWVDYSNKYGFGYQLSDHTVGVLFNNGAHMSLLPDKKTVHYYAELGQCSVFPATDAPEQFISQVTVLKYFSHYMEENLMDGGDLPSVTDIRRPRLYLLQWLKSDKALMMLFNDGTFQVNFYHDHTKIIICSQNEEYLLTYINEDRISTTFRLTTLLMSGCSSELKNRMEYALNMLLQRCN

[2] = biological target: Serine/threonine-protein kinase Nek5 (Homo sapiens, UniProt Q6P3R8); experiment: Inhibition of human NEK5 using MBP as substrate
[3] = biological target: Testis-specific serine/threonine-protein kinase 3 (Homo sapiens, UniProt Q96PN8); experiment: Inhibition of human TSSK3 using [KKKVSRSGLYRSPSMPENLNRPR] as substrate
Sequence of Testis-specific serine/threonine-protein kinase 3 (Q96PN8 whole entry): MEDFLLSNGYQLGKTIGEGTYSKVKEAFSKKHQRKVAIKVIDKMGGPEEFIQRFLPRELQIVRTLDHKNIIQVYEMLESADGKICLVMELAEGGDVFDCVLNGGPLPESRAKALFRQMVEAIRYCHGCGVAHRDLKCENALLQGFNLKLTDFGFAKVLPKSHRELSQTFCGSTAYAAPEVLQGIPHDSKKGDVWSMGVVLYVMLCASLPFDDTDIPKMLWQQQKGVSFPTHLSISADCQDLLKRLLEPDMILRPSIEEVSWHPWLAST

[4] = biological target: Serine/threonine-protein kinase Nek1 (Homo sapiens, UniProt Q96PY6); experiment: Inhibition of human NEK1 using MBP as substrate
[5] = biological target: Serine/threonine-protein kinase Nek2 (Homo sapiens, UniProt P51955); experiment: Inhibition of human NEK2 using MBP as substrate
Sequence of Serine/threonine-protein kinase Nek2 (P51955 whole entry): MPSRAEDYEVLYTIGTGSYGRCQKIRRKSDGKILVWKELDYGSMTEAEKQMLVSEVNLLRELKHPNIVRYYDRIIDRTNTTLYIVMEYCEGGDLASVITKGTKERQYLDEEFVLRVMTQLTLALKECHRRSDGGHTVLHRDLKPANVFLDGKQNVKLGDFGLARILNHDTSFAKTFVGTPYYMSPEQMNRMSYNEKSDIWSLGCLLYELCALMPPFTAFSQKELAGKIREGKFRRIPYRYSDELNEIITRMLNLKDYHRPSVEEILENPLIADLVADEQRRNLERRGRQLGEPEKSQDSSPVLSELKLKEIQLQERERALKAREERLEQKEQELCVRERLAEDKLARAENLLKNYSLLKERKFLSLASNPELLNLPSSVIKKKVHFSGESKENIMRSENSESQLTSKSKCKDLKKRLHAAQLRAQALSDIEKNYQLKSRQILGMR

[6] = biological target: Ribosomal protein S6 kinase alpha-1 (Homo sapiens, UniProt Q15418); experiment: Inhibition of human RSK1 using [KKLNRTLSVA] as substrate
[7] = biological target: Cyclin-Y/Cyclin-dependent kinase 16 (Homo sapiens, UniProt Q00536); experiment: Inhibition of human CDK16/cyclin Y using RP protein as substrate; assay type: protein-complex assay
Sequence of Cyclin-Y/Cyclin-dependent kinase 16 (Q00536 whole entry): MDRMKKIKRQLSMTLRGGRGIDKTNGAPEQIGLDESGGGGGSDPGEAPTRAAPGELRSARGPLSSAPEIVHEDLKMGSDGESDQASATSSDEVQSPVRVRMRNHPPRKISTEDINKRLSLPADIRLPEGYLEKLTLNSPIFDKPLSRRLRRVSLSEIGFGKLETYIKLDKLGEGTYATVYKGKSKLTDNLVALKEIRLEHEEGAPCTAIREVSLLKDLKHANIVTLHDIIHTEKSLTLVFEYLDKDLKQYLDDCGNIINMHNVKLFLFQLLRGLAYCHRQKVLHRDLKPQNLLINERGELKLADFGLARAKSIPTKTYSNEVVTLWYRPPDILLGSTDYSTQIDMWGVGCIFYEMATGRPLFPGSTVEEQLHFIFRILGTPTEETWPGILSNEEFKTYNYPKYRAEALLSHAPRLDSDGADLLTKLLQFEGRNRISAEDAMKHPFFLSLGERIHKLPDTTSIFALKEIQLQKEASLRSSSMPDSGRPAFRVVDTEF
Sequence of Cyclin-Y/Cyclin-dependent kinase 16 (Q8ND76 whole entry, further chain): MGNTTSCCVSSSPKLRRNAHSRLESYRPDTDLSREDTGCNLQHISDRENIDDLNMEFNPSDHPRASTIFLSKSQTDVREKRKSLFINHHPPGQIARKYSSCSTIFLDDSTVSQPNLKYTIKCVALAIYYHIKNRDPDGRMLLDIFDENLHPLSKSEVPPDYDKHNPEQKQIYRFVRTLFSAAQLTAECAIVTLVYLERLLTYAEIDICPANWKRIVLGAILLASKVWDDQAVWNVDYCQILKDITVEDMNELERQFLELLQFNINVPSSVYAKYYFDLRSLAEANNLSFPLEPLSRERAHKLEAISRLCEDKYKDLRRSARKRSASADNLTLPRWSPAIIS

[8] = biological target: Glycogen synthase kinase-3 alpha (Homo sapiens, UniProt P49840); experiment: Inhibition of human GSK3alpha using [YRRAAVPPSPSLSRHSSPHQ(pS)EDEEE] as substrate
Sequence of Glycogen synthase kinase-3 alpha (P49840 whole entry): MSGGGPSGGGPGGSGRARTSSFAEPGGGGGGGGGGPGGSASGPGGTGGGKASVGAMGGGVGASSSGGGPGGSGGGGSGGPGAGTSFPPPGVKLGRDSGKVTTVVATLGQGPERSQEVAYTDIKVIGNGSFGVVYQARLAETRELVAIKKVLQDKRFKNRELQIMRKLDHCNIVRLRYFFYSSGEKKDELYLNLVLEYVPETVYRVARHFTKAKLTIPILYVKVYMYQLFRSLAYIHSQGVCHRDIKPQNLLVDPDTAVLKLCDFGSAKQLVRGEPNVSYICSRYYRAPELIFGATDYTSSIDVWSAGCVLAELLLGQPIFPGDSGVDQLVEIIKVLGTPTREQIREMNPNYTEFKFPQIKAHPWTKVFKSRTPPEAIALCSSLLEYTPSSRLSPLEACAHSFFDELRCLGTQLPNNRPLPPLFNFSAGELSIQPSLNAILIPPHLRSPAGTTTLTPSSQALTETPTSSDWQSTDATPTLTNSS

Tubulin (Bos taurus) [9] = biological target: T2, Tubulin (Bos taurus) (UniProt Q6B856+Q862L2+Q862F3); experiment: Inhibition of bovine MAP rich tubulin polymerization at 10 uM measured every 2 mins for 30 mins by UV-visible spectrophotometric analysis; assay type: protein assay
How it was run: (§1)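 MAP-rich bovine tubulin at 1.5 mg/mL in 80 mM PIPES pH 6.9, 1 mM GTP, 0.5 mM EGTA, 2 mM MgCl₂. Briefly preincubated with agent or DMSO, then polymerized at 37 °C in a spectrophotometer. Absorbance recorded every 2 min for 30 min; n = 3.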

Ephrin type-A receptor 6 = Ephrin type-A receptor 6 (Homo sapiens, UniProt Q9UF33); experiment: Inhibition of human EPHA6 using poly[Glu:Tyr] (4:1) as substrate
[10] = biological target: Fibroblast growth factor receptor 3 (Homo sapiens, UniProt P22607); experiment: Inhibition of human FGFR3 using poly[Glu:Tyr] (4:1) as substrate
Sequence of Fibroblast growth factor receptor 3 (P22607 whole entry): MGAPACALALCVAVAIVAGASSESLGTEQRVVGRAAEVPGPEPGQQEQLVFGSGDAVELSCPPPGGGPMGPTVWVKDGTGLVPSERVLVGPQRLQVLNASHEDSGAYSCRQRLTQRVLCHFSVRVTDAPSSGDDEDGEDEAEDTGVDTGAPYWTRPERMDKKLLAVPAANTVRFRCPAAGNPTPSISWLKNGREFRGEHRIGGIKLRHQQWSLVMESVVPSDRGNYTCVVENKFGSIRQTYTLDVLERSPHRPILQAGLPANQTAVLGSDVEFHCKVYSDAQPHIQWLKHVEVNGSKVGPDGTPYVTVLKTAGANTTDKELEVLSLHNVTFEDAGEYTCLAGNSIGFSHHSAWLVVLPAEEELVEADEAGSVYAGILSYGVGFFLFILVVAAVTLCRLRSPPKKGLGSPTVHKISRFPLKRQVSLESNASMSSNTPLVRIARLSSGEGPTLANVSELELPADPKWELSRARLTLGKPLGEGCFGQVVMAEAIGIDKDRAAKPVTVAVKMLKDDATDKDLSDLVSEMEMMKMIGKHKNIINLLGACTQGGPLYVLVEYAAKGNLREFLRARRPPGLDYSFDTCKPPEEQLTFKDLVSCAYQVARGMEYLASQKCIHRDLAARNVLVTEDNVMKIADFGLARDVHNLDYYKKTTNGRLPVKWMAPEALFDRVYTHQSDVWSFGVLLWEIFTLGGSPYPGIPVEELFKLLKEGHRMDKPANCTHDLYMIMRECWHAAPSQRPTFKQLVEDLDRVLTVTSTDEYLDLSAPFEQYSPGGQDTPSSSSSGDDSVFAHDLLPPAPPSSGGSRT

[11] = biological target: Receptor-type tyrosine-protein kinase FLT3 (Homo sapiens, UniProt P36888); experiment: Inhibition of human FLT3 using [EAIYAAPFAKKK] as substrate
[12] = biological target: Fibroblast growth factor receptor 1 (Homo sapiens, UniProt P11362); experiment: Inhibition of human FGFR1 using [KKKSPGEYVNIEFG] as substrate
U2OS [13] = experiment: Induction of apoptosis in human U2OS cells assessed as increase in caspase 3/7 activity after 24 hrs by caspase Glo assay; assay type: functional, cell-based
How it was run: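 U2OS cells (DMEM, 10% FBS, 37 °C, 5% CO₂) plated at 1–3 × 10⁴ cells/well, left overnight, then exposed 24 h to increasing concentrations, with DMSO control. Caspase 3/7 activity read by Caspase-Glo luminescence; viability measured in parallel with Cell Titer Blue fluorescence.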

Mus musculus = experiment: Toxicity in NCR nu/nu mouse xenografted with human MDA-MB-231 cells assessed as change in body weight at 75 mg/kg, ip administered alternative day; assay type: organism-based; settings: in vivo
[14] = biological target: High affinity nerve growth factor receptor (Homo sapiens, UniProt P04629); experiment: Inhibition of human TRKA using poly[Glu:Tyr] (4:1) as substrate
Sequence of High affinity nerve growth factor receptor (P04629 whole entry): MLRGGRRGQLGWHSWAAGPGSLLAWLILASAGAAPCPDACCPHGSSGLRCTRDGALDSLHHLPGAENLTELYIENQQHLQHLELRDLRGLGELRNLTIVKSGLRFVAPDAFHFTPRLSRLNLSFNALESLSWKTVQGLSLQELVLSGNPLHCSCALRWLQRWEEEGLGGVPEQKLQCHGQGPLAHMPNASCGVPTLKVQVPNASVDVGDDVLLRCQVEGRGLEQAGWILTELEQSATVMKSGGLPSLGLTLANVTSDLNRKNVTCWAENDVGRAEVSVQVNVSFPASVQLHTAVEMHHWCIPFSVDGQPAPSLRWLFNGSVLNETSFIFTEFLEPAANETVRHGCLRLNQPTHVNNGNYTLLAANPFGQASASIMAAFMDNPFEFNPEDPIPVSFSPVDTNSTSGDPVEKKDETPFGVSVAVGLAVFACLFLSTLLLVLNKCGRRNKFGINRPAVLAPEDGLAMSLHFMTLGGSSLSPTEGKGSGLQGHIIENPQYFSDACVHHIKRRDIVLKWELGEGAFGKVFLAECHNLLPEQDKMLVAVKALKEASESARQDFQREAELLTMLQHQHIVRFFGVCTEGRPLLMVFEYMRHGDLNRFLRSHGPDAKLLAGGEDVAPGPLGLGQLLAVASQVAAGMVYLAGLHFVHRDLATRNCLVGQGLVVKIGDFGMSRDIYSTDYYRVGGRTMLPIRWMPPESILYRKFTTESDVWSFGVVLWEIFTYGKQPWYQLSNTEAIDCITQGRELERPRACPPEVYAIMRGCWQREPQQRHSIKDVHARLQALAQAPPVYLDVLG

[15] = biological target: T1, Serine/threonine-protein kinase PLK2; experiment: Inhibition of human recombinant PLK2 using recombinant dephosphorylated bovine alpha- casein as substrate after 30 mins by scintillation counting analysis in presence of gamma-32P-ATP
Target sequence in this assay (Q9NYY3 whole entry): as the sequence (Q9NYY3 whole entry) above

[16] = biological target: TRAF2 and NCK-interacting protein kinase (Homo sapiens, UniProt Q9UKE5); experiment: Inhibition of human TNIK using [RLGRDKYKTLRQIRQ] as substrate
[17] = biological target: T1, Serine/threonine-protein kinase PLK2
Target sequence in this assay (Q9NYY3 whole entry, looked up): as the sequence (Q9NYY3 whole entry) above

[18] = biological target: Mitogen-activated protein kinase 14 (Homo sapiens, UniProt Q16539); experiment: Inhibition of human P38alpha using MBP as substrate
[19] = biological target: Serine/threonine-protein kinase PLK1 (Homo sapiens) (UniProt P53350)
Sequence of Serine/threonine-protein kinase PLK1 (Homo sapiens) (P53350 whole entry): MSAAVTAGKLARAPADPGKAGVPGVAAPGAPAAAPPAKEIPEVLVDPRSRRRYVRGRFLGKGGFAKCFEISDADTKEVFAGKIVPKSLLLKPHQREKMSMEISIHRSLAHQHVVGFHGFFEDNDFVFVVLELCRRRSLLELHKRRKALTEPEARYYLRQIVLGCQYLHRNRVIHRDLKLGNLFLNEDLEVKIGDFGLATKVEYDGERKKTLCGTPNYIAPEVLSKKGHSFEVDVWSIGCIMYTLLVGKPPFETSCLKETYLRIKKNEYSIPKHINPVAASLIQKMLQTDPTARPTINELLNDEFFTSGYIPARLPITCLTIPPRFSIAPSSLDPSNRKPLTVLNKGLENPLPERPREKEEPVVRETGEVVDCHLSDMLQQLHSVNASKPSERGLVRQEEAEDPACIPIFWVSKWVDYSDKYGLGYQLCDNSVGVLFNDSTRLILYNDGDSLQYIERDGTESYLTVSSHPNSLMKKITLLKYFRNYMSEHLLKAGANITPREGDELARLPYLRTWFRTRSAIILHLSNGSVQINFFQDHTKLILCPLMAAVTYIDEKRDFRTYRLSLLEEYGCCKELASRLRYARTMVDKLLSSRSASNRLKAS

[20] = biological target: Serine/threonine-protein kinase Nek9 (Homo sapiens, UniProt Q8TD19); experiment: Inhibition of human NEK9 using MBP as substrate
SK-MEL-28 = experiment: cells; assay type: functional; settings: Homo sapiens, SK-MEL-28, 72 h
MCF7 = experiment: cells; assay type: functional; settings: Homo sapiens, MCF7, 72 h
K562 = experiment: cells; assay type: functional, cell-based; settings: Homo sapiens, K562, 72 h
cells [21] = assay type: functional; settings: Homo sapiens, MIA PaCa-2, 72 h
cells [22] = assay type: functional; settings: Homo sapiens, COLO 205, 72 h
cells [23] = assay type: functional; settings: Homo sapiens, Granta-519, 72 h
U2OS [24] = experiment: cells; assay type: functional; settings: Homo sapiens, 72 h
HeLa = experiment: cells; assay type: functional; settings: Homo sapiens, 72 h
cells [25] = assay type: functional; settings: Homo sapiens, SK-OV-3, 72 h
Raji = experiment: cells; assay type: functional; settings: Homo sapiens, 72 h
cells [26] = assay type: functional, U-87MG ATCC; settings: Homo sapiens, U-87 MG, 72 h
cells [27] = assay type: functional; settings: Homo sapiens, BT-474, 72 h
cells [28] = assay type: functional, cell-based; settings: Homo sapiens, DU-145, 72 h
A549 = experiment: cells; assay type: functional; settings: Homo sapiens, A549, 72 h
NCI-H1975 = experiment: cells; assay type: functional; settings: Homo sapiens, NCI-H1975, 72 h
Tubulin (Bos taurus) [29] = biological target: T2, Tubulin (Bos taurus); experiment: Inhibition of bovine MAP rich tubulin polymerization at 1 uM measured every 2 mins for 30 mins by UV-visible spectrophotometric analysis; assay type: protein assay; how it was run: as §1

| Compound | inhibition (Tubulin (Bos taurus) [9]) | Activity (U2OS [13]) | IC50 [15] | ΔTm [17] | GI50 (SK-MEL-28) | GI50 (MCF7) | IC50 (K562) | GI50 (cells [21]) | GI50 (cells [22]) | GI50 (cells [23]) | GI50 (U2OS [24]) | GI50 (HeLa) | GI50 (cells [25]) | GI50 (Raji) | GI50 (cells [26]) | GI50 (cells [27]) | IC50 (cells [28]) | GI50 (A549) | GI50 (NCI-H1975) | also measured |
| --- | --- | --- | --- | --- | --- | --- | --- | --- | --- | --- | --- | --- | --- | --- | --- | --- | --- | --- | --- | --- |
| Cn1c(=O)c(S(=O)(=O)c2ccc(F)cc2F)cc2cnc(Nc3ccc4[nH]ccc4c3)nc21 | inactive | Dose-dependent effect | 310 nM | 4.1 °C | – | – | – | – | – | – | – | – | – | – | – | – | – | – | – | IC50 [1]: 374 nM; IC50 [2]: 4420 nM; IC50 [3]: > 5000 nM; IC50 [4]: 630 nM; IC50 [5]: 1830 nM; IC50 [6]: > 5000 nM; IC50 [7]: > 10000 nM; IC50 [8]: > 5000 nM; IC50 (Ephrin type-A receptor 6): > 5000 nM; IC50 [10]: > 5000 nM; IC50 [11]: > 5000 nM; IC50 [12]: > 5000 nM; Activity (Mus musculus): Non-toxic; IC50 [14]: > 5000 nM; IC50 [16]: > 5000 nM; IC50 [18]: > 10000 nM; ΔTm [19]: 0.2 °C; IC50 [20]: > 5000 nM |
| Cn1c(=O)c(S(=O)(=O)c2ccc(F)cc2)cc2cnc(Nc3ccc4[nH]ccc4c3)nc21 | Active | Dose-dependent effect | 1070 nM | – | 300 nM | 250 nM | 200 nM | 75 nM | 200 nM | 60 nM | 55 nM | 75 nM | 200 nM | 100 nM | 400 nM | 200 nM | 300 nM | 200 nM | 100 nM | – |
| CC[C@]1(O)C[C@H]2CN(CCc3c([nH]c4ccccc34)[C@@](C(=O)OC)(c3cc4c(cc3OC)N(C=O)[C@H]3[C@@](O)(C(=O)OC)[C@H](OC(C)=O)[C@]5(CC)C=CCN6CC[C@]43[C@@H]65)C2)C1 | – | – | – | – | – | – | – | – | – | – | – | – | – | – | – | – | – | – | – | inhibition (Tubulin (Bos taurus) [29]): Active |
| Cn1c(=O)c(S(=O)(=O)c2ccc(O)cc2)cc2cnc(Nc3ccc4[nH]ccc4c3)nc21 | Active | – | 470 nM | – | 500 nM | 500 nM | 100 nM | 100 nM | 250 nM | 250 nM | 350 nM | 750 nM | 750 nM | 500 nM | 1000 nM | 200 nM | 250 nM | 750 nM | 750 nM | – |
| Cn1c(=O)c(S(=O)(=O)c2ccc(OC(=O)CCCCC3SCC4NC(=O)NC43)cc2)cc2cnc(Nc3ccc4[nH]ccc4c3)nc21 (stereo not given) | Active | – | – | – | 500 nM | 500 nM | 600 nM | 100 nM | 500 nM | 500 nM | 350 nM | 500 nM | 400 nM | 400 nM | 1000 nM | 250 nM | 150 nM | 2500 nM | 750 nM | – |
| CC[C@@H]1C(=O)N(C)c2cnc(Nc3ccc(C(=O)NC4CCN(C)CC4)cc3OC)nc2N1C1CCCC1 | – | – | – | 12.3 °C | – | – | – | – | – | – | – | – | – | – | – | – | – | – | – | – |
